Data as given in PubChem BioAssay AID504382 (The Scripps Research Institute Molecular Screening Center, 2011).
Screen size: about 2,500 compounds; about 460 (18%) were called active. A selection follows. A number with no mark means an inactive call.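 Rule for the calls: active = mean activation above a cutoff of low control average plus 3 SD from the earlier screen (cut at about 12% in these data); inactive = the rest.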

test: IANBD-channel fluorescence artefacts in buffer – biochemical, artefact control for cardiac RTF calcium sensitizer project, confirmation (AID 504382); conditions: IANBD fluorescence interference counterscreen, EC20 Ca2+, at 7.2 µM, hits give high values, scaled: EC20 calcium 0, EC100 calcium 100
Outline: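 Medium: MOPS buffer, 190 mM, with KCl, MgCl2, EGTA, NTA, DTT, pH 7.20; Dosing: one dose of 7.2 µM, 0.7% DMSO; Probe or stimulus: calcium at EC20 level, 0.472 mM final; Incubation: 15 min, 25 °C; Evaluation: compound fluorescence interference relative to control well signal range; Signal: fluorescence, 480/540 nm.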

Row | SMILES | fluorescence artifact activation
1 | CCOc1ccc(CNC(=O)c2ccc(Sc3ccc(Cl)cc3)c(NC(C)=O)c2)cc1 | 1.09%
2 | O=C(NCCCN1CCCC1=O)c1cccc(S(=O)(=O)Nc2ccc(Br)cc2)c1 | 0.07%
3 | CCOC(=O)C(C#N)C(c1cccnc1)c1c(C)[nH][nH]c1=O (configuration not stated) | 0.03%
4 | O=C(Cn1cnc2ccccc2c1=O)c1ccc(Br)cc1 | 102% (active)
5 | N#C/C(=C/c1ccc(-c2ccccc2)o1)c1nc(-c2cccs2)cs1 | 19.2% (active)
6 | CN1CC=C2C(C#N)=C(N)C(C#N)(C#N)[C@H](c3cccc(Cl)c3)C2C1 (some centres not stated) | 10.2%
7 | Cn1c(CN2CCCC2)nc2cc(NC(=O)COc3ccc([N+](=O)[O-])cc3)ccc21 | 0.82%
8 | Cc1ccccc1C(=O)NC(=S)NC1CC1 | 0.12%
9 | Oc1[nH]c2ccccc2c1N=Nc1ccccc1Cl | 0.13%
10 | OCCN=C1CCCc2c1[nH]c1ccc(Cl)cc21 | 0.44%
11 | COc1ccc(CNCc2cccc(Cl)c2)cc1 | 0.14%
12 | Cc1ccc(O)c(C(=O)c2cc(C#N)c(=O)n(-c3nccs3)c2)c1 | 0.06%
13 | CC(C)C(=O)c1cc2c(cc1NC(=O)c1ccccc1)OCCO2 | 0.02%
14 | CCC(CC)c1nc(C#N)c(NC(C)c2ccccc2)o1 (configuration not stated) | 0%
15 | Cc1cccc(N=Cc2[nH]c3ccc(Br)c(Cl)c3c2O)c1 | 0.01%
16 | CC(=O)N(c1ccccc1)C1SC(=O)N(c2ccccc2)C1=O (configuration not stated) | 0.05%
17 | Cc1cc(=O)oc(C)c1C(=O)Nc1ccc2ncccc2c1 | 0.24%
18 | COc1ccc2c(c1)cc(C(=O)N[C@@H](CCSC)C(=O)N1CCC[C@H]1C(=O)O)n2C | 1.37%
19 | CN1CCS/C1=C\C=C1/SC(=S)N(CC(=O)O)C1=O | -0.02%
20 | Cc1ccc(N2CN(Cc3cccnc3)CNC2=S)cc1 | 0.4%
21 | O=C(C[n+]1cccc2ccccc21)c1ccccc1 | 0.14%
22 | CCc1cc[n+](-c2nc([O-])sc2C=O)cc1 | 2.36%
23 | Cc1ccc(N=Nc2c(O)[nH]c3ccc(F)cc23)cc1 | 6.29%
24 | c1ccc(-n2ncc(-c3nn[nH]n3)n2)cc1 | 48.8% (active)
25 | COC(=O)c1cc(N2CCN(C)CC2)nc2ccccc12 | 0.05%

Row | SMILES | fluorescence artifact activation
26 | Cc1cc(C)n(-c2ccc([N+](=O)[O-])cc2-c2nn[nH]n2)n1 | 2.39%
27 | Cc1ccc(S(=O)(=O)N2CCOCC2)cc1C(=O)N1C(=O)c2cccc(N)c2C1=O | 0.13%
28 | COC(=O)C1=C(O)/C(=C\c2ccc(CNS(=O)(=O)c3ccc(Cl)cc3)o2)N=C1C | 0.18%
29 | CN(C)/C=C1\SC(=S)N(c2ccc(Br)cc2)C1=O | 43.8% (active)
30 | C[C@H]1CN([C@@H](C)CO)C(=O)c2cccc(NC(=O)c3nc4ccccc4s3)c2O[C@H]1CN(C)C(=O)Nc1ccc(F)cc1 | 0.31%
31 | COc1ccc(O)c(/C=N/c2nc3ccccc3n2C)c1 | 0.05%
32 | C=C(C)c1cccc(C(C)(C)NC(=O)Nc2cccnc2)c1 | 5%
33 | COc1ccc(NC(=O)C(c2ccc(C)cc2)N(C)C(=O)Cc2cccs2)cc1 (configuration not stated) | 0.03%
34 | COc1cc(/C=C2/SC(=S)N(Cc3ccccc3)C2=O)cc(Cl)c1O | 1800% (active)
35 | N#CCC(=O)N/N=C/c1ccc(N2N=C(c3ccccc3)CC2c2ccccc2)cc1 (configuration not stated) | -0.02%
36 | COc1ccc(NC(=O)c2cccc(-c3ccc(O)cc3)c2)cn1 | -0.04%
37 | Cc1cc(/C=C2\NC(=S)N(C)C2=O)ccc1N1CCCC1 | 2.17%
38 | COc1ccc(N2C(N)=NC(N)=NC2(C)C)cc1 | -0.01%
39 | O=C(CCc1ccc(S(=O)(=O)N2CCOCC2)cc1)OCC(=O)c1ccccc1 | 6.03%
40 | COc1ccc(/C=C2\Oc3cc(OCC(=O)N4CCC[C@H]4C(=O)O)ccc3C2=O)c(OC)c1 | 5.17%
41 | CC1=Nc2ccccc2/C1=C\c1nc(-c2ccc(F)cc2)oc1O | 0.71%
42 | O=C(NCC1CC1)Nc1cccc(Cl)c1 | 0.16%
43 | COCCN=c1scc(-c2cc(OC)c(OC)c(OC)c2)n1/N=C/c1c(C)[nH]c2ccccc12 | 21.1% (active)
44 | Cc1cc(/C=C2\SC(=S)N(Cc3ccco3)C2=O)c(C)n1-c1ccccc1 | 3.1%
45 | CC(=O)C1=C(C)N(CC2CC2)C(=O)N[C@H]1c1ccc(Br)cc1 | 36.6% (active)
46 | CN(C)C=Nc1c(Br)cc(Br)c2nonc12 | 16.1% (active)
47 | COc1cc2c3nnc(-c4ccc(F)cc4)c-3cn(Cc3cccc(C)c3)c2cc1OC | 0.48%
48 | COc1ccc(-c2nnc(-c3cccnc3)o2)cc1 | 15.1% (active)
49 | COc1ccc(CCNC(=O)C2CC(c3c(Cl)cccc3Cl)=NO2)cc1 (configuration not stated) | -0.04%
50 | Cc1ccc(N=Cc2sc(O)c3ccccc23)c(C)c1 | 0.06%

Row | SMILES | fluorescence artifact activation
51 | Cc1nn(C)c(C(=O)N2CCc3ccccc32)c1Br | 23.4% (active)
52 | c1ccc(-c2nc(-c3ccco3)n3ccccc23)cc1 | 0.05%
53 | COc1ccc(OC)c(C2C3CN(C(C)C)CC=C3C(C#N)=C(N)C2(C#N)C#N)c1 (configuration not stated) | 1.64%
54 | Cc1ccc(SCC(=O)OCC(=O)NCc2cccs2)cc1 | 2.52%
55 | CCNC(=O)/C(C#N)=C/c1c(N2CCN(Cc3ccc4c(c3)OCO4)CC2)nc2c(C)cccn2c1=O | 0.06%
56 | CCOC(=O)C(CCCCCCC(NC(C)=O)(C(=O)OCC)C(=O)OCC)(NC(C)=O)C(=O)OCC | -0.02%
57 | CN(C)/C=C1\C=C2C(=O)c3ccccc3N2C1=O | 21% (active)
58 | CC(=O)c1cc(NC(=O)c2ccc(Cl)cc2)c(=O)oc1/C=C/N(C)C | 0.02%
59 | COc1cc(OC)c(OC)cc1/C=C/C(=O)c1ccc(NS(=O)(=O)c2ccc(C)cc2)cc1 | 0.29%
60 | COc1cccc2c1C(=O)c1c(O)c3c(c(O)c1C2=O)C[C@](O)(C(C)=O)C[C@H]3O[C@@H]1C[C@@H](N)[C@@H](O)[C@@H](C)O1 | -0.05%
61 | COC(=O)c1cc(NC(=O)c2ccccc2)c(=O)oc1C/C=N\OCc1ccc(Cl)cc1Cl | 0.01%
62 | O=C1c2cccc3cc([N+](=O)[O-])cc(c23)C(=O)N1CCN1CCCC1 | 0.08%
63 | CCOC(=O)c1c(C)[nH]c(C2=NNC(=NC(C)COC)SC2)c1C (configuration not stated) | 22% (active)
64 | N#C/C(=C/c1ccc(N2CCOCC2)o1)C(=O)Nc1ccccc1 | 0.03%
65 | C#Cc1ccc([C@@H]2C=C(C(=O)OCC=C)O[C@H](OCCCCO)C2)cc1 | 0.21%
66 | COCCn1c(C)cc(C(=O)COC(=O)c2ccc(Cl)c(S(N)(=O)=O)c2)c1C | 3.98%
67 | CCOc1ccc(C2CC(c3c(O)c4ccccc4oc3=O)=NN2c2ccccc2)cc1OC (configuration not stated) | 5.17%
68 | CCN(CC)c1ccc(/C=N/OCC(=O)Nc2cccc(C)c2)cc1 | 0.61%
69 | O=C(N/N=C\c1c(O)ccc2ccccc12)c1cncc(Br)c1 | 0.16%
70 | CCN(CC)CC(C(=O)N(CC)CC)P(=O)(c1ccccc1)c1ccccc1 (configuration not stated) | 1.03%
71 | COc1ccc2cc(CN(CC3CCCO3)C(=S)NCc3ccco3)c(=O)[nH]c2c1 (configuration not stated) | 0.1%
72 | CCOC(=O)N1CCC(Nc2cccc(SC)c2)CC1 | 97.8% (active)
73 | Cc1ccc(C(=O)NN2C(=O)/C(=C/c3cn(C)c4ccccc34)SC2=S)cc1 | 7.41%
74 | C=CCN(C(=O)CNS(=O)(=O)c1ccccc1)C(C(=O)NCCOC)c1ccncc1 (configuration not stated) | 0.23%
75 | Cc1ccc(Cn2c(Sc3nnc(C)s3)nc3c2c(=O)[nH]c(=O)n3C)cc1 | 42.6% (active)

Row | SMILES | fluorescence artifact activation
76 | O=C(/C=C/c1cn(CC(O)CN2CCCCCC2)c2ccccc12)c1cccs1 (configuration not stated) | 5.69%
77 | CC(Sc1nc2ncc(Cl)cc2[nH]1)C(=O)Nc1ccc(C(N)=O)cc1 (configuration not stated) | -0.03%
78 | Cc1ccc(C(C(=O)NC(C)(C)C)N(C(=O)c2csnn2)C2CC2)cc1 (configuration not stated) | 34.2% (active)
79 | Cc1occc1C(=O)Nc1cccc([N+](=O)[O-])c1 | 11.4%
80 | Cc1ccc(S(=O)(=O)Nc2ccc3ncccc3c2[N+](=O)[O-])cc1 | 0.33%
81 | CCOC(=O)c1[nH]cnc1C(=O)Nc1ccccn1 | 0.74%
82 | NC(=O)CC[C@@H]1NC(=O)[C@H](Cc2ccc(O)cc2)NC(=O)c2cc([N+](=O)[O-])cc(F)c2OCC[C@@H](C(N)=O)NC1=O | 0.02%
83 | Cc1cc(C)cc(C(=O)NC(CC(N)=O)c2ccc(N3CCCCCC3)c([N+](=O)[O-])c2)c1 (configuration not stated) | 0.1%
84 | Cc1ccc(C(=O)COC(=O)C2CCC2)cc1 | 7.89%
85 | Cc1ccc(-c2nn(-c3ccccc3)cc2/C=C2\SC(=S)N(CCCCCC(=O)O)C2=O)o1 | 3.75%
86 | O=C(O)c1ccc(O)c(O)c1 | -0.01%
87 | N=C1c2ccccc2CN1c1ccc(S(=O)(=O)N2CCCCC2)cc1 | 9.61%
88 | CCN(CC)c1ccc(/C=C2\SC(N)=NC2=O)cc1 | 18.7% (active)
89 | CCOC(=O)c1c(=O)n(O)c2ccc(OC)cc2[n+]1[O-] | 0.13%
90 | Nc1nc(SCC(=O)Nc2ccccc2)nc2nc3c(cc12)CCCC3 | 0.24%
91 | O=C1/C(=C/C=C/c2ccccc2)Oc2c1ccc(O)c2CN1CCN(CCO)CC1 | 46.6% (active)
92 | O=C(Cn1c(=O)oc2cc(S(=O)(=O)N3CCCC3)ccc21)N1CCc2ccccc2C1 | 0.09%
93 | CCN(c1ccccc1)S(=O)(=O)c1ccc(OC)c(NC(=O)Cn2cnc3c2c(=O)n(C)c(=O)n3C)c1 | 0.38%
94 | CC1CCCCN1C(=O)Cn1nnc(-c2cccnc2)n1 (configuration not stated) | 1.03%
95 | COc1cc(/C=C2\CCC(C)C3=C(c4cc(OC)c(OC)c(OC)c4)C(C#N)=C(N)OC32)cc(OC)c1OC (configuration not stated) | 14.5% (active)
96 | Cc1ccc(N2C(=O)c3cccc4c(N)ccc(c34)C2=O)c2cccnc12 | 0.51%
97 | COc1ccc(N2CCN(c3ccc([N+](=O)[O-])cc3Cl)CC2)cc1 | 18.2% (active)
